Assay outcomes (PubChem)
APOBEC3G inh – inhibitors of human APOBEC3G DNA deaminase. Q9HC16. recombinant A3G, ssDNA deamination FAM/TAMRA fluorescence. inhibition, % at 20 µM. 330,000 compounds, 0.28% hits;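 active = inhibition of at least 40% at 20 µM, with no more than 30% in the related APOBEC3A deaminase screen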;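 also: plate controls were DMSO wells with A3G for no effect and wells lacking A3G enzyme for full effect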
APOBEC3A inh – inhibitors of human APOBEC3A DNA deaminase | recombinant A3A, FAM/TAMRA ssDNA deamination fluorescence | inhibition, % at 20 µM | P31941 | 330,000 compounds, 0.41% hits | AID 493011;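 active = at least 40% inhibition at 20 µM here, with at most 30% in a related deaminase screen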;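 also: plate controls were A3A with DMSO for no effect and wells lacking A3A enzyme for full effect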
Target sequence (P31941 whole entry, looked up): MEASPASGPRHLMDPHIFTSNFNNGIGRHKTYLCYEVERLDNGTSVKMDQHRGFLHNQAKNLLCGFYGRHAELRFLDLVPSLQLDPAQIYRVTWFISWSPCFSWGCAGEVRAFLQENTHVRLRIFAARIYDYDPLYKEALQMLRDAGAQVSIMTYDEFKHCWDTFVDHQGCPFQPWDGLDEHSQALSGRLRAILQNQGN
PolyA inh – inhibitors of polyadenylation in S. cerevisiae; S. cerevisiae SKY197-pL101 polyadenylation reporter, beta-gal luminescence; efflux-impaired pdr1/pdr3 knockout yeast; score 100 = 6 SD above DMSO; activity score, % at 12 µM; 300,000 compounds, 0.02% hits; AID 1875;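 active = lowest replicate activity score at least 50, where 100 means six control SD above control mean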;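 also: yeast exposed to compound for 9 h at 30 °C; higher score means more reporter readthrough which indicates perturbed polyadenylation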
UCH37 inh – human UCH37 deubiquitinating enzyme inhibition | purified proteasome/UCH37, Ub-AMC cleavage fluorescence | inhibition, % (no concentration beside the values) | 330,000 compounds, 0.33% hits | Q9Y5K5;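 active = mean inhibition over replicate wells above about 20%, limit read from the data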;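 also: 0% = compound-free wells with enzyme and 100% = wells lacking proteasome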
Target sequence (Q9Y5K5 whole entry, looked up): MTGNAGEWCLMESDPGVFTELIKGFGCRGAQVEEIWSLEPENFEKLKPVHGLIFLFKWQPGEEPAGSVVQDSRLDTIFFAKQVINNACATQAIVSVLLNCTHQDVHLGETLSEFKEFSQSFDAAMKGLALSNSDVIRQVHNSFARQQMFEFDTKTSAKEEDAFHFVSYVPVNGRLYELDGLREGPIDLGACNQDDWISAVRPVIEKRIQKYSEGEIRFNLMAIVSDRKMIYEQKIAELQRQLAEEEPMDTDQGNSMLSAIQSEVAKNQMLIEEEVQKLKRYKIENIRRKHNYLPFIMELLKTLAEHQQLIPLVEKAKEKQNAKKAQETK
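Material: human UCH37 enzyme supplied as purified proteasome complex. Measure: % inhibition of Ub-AMC cleavage fluorescence. Medium: pH 7.4 Tris-HCl (50 mM) with ovalbumin, ATP-MgCl2, DTT. Times: 30 min preincubation with enzyme, 25 min cleavage at room temperature. Detection: AMC fluorescence intensity at 355/460 nm.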
Arr AP2 block – blocks beta-arrestin peptide binding to AP2 adaptin; FITC-arrestin peptide / GST-AP2 beads, flow cytometry; AP2 beta2 appendage carries R879A mutation; inhibition, % at 10 µM; 340,000 compounds, 0.31% hits; AID 504490;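 active = inhibition above a set limit, near 3 SD of compounds lacking own fluorescence, cut at about 54% in these data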;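 also: plate controls were DMSO wells for no effect and 5 µM unlabelled arrestin peptide for full effect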
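System: GST-AP2 R879A glutathione beads. Medium: PBS with 0.05% Tween 20 and 0.1% BSA. Also added: FITC-arrestin peptide, 50 nM. Incubation: 12 min plus 1 h, RT. Measured by: high-throughput flow cytometry of beads, ex 488, em 535 nm. Evaluation: percent drop in bead-associated FITC signal.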
AHR activator – activates the human aryl hydrocarbon receptor. P35869. activation, % at 5 µM. 320,000 compounds, 2.5% hits. AHR-responsive luciferase reporter cells, luminescence; in the data active = activation above about 47%;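 also: 0% = vehicle wells and 100% = reference agonist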
* marks the source's active call; other numbers are inactive results. The list is not random: actives were taken first. Their share in the collection is about 3.4%.

Results for CCOc1ccc(NC(=O)C2CCCN(c3cnccn3)C2)cc1 (stereo not drawn) ?
APOBEC3G inh: 0; APOBEC3A inh: -2; PolyA inh: 2; UCH37 inh: -11; Arr AP2 block: 17; AHR activator: 64*

What do the screens show for `COCCCn1c(=NC(=O)c2ccncc2)c(C#N)cc2c(=O)n3cccc(C)c3nc21`?
APOBEC3G inh: 0; APOBEC3A inh: 2; PolyA inh: -5; UCH37 inh: inactive; Arr AP2 block: -7; AHR activator: 59*

Results for O=C(/C=C/c1cccs1)N1CCc2ccccc21 ?
APOBEC3G inh: -1; APOBEC3A inh: 0; PolyA inh: -15; UCH37 inh: 10; Arr AP2 block: -5; AHR activator: 54*

How did O=c1[nH]c(-c2cccnc2)nc2ccccc12 do in these assays?
APOBEC3G inh: -1; APOBEC3A inh: 5; PolyA inh: 5; UCH37 inh: 3; Arr AP2 block: 15; AHR activator: 22

Results for O=C(N/N=C/c1ccc(Cl)cc1)Nc1ccccc1 ?
APOBEC3G inh: -5; APOBEC3A inh: 0; PolyA inh: -27; Arr AP2 block: -2; AHR activator: 67*

Results for Cc1csc(NC(=O)c2cc3c(s2)-c2ccccc2OC3)n1 ?
APOBEC3G inh: -9; APOBEC3A inh: -2; PolyA inh: inconclusive; UCH37 inh: -315; Arr AP2 block: -14; AHR activator: 68*

Results for Cc1ccc(O)c(-c2cc3ccccc3[nH]2)c1 ?
APOBEC3G inh: -3; APOBEC3A inh: 3; PolyA inh: -17; UCH37 inh: -65; Arr AP2 block: 3; AHR activator: 49*

What do the screens show for `COc1ccc(-c2sc3ccc(N4CCOCC4)cc3c2C#CCCO)cc1`?
APOBEC3G inh: -6; APOBEC3A inh: -2; UCH37 inh: -9; Arr AP2 block: 18; AHR activator: 97*

How did CCOC(=O)CN1C(=O)S/C(=C\c2ccc(-c3cccc(C(=O)O)c3C)o2)C1=O do in these assays?
APOBEC3G inh: -5; APOBEC3A inh: 6; PolyA inh: 10; UCH37 inh: 8; Arr AP2 block: 0; AHR activator: 2

How did Cn1c(=O)n(CCc2ccccc2)c(=O)c2c1nc1n2CCN1Cc1ccco1 do in these assays?
APOBEC3G inh: -3; APOBEC3A inh: -1; PolyA inh: -20; UCH37 inh: 3; Arr AP2 block: 26; AHR activator: 66*

What do the screens show for `O=[N+]([O-])c1ccccc1N=Nc1ccc(O)cc1O`?
UCH37 inh: 21*

What do the screens show for `c1coc(-c2nnc3sc(-c4cccs4)nn23)c1`?
APOBEC3G inh: 6; APOBEC3A inh: 6; UCH37 inh: 7; Arr AP2 block: 11; AHR activator: 55*

How did [O-][n+]1c2ccccc2c2n1CCCN=C2c1ccc(Cl)cc1 do in these assays?
APOBEC3G inh: -1; APOBEC3A inh: 2; PolyA inh: -21; UCH37 inh: 0; Arr AP2 block: 4; AHR activator: 51*

What do the screens show for `Cc1cccc(NC(=O)CNC(=O)c2ccc3c(c2)OCO3)n1`?
APOBEC3G inh: -9; APOBEC3A inh: 0; PolyA inh: -1; UCH37 inh: -1; Arr AP2 block: 0; AHR activator: 50*

Results for CCc1ccc2c(c1)C1(NN=C(c3ccc(C)cc3)S1)C(=O)N2 (stereo not drawn) ?
APOBEC3G inh: -4; APOBEC3A inh: -6; PolyA inh: -20; UCH37 inh: 1; Arr AP2 block: -2; AHR activator: 55*

What do the screens show for `OCCNc1nc(Nc2ccccc2)nc2ccccc12`?
APOBEC3G inh: -3; APOBEC3A inh: 1; PolyA inh: 10; UCH37 inh: 3; Arr AP2 block: -22; AHR activator: 51*

What do the screens show for `CC(=O)Nc1nc2ccccc2n1CCOc1ccccc1Cl`?
APOBEC3G inh: -1; APOBEC3A inh: 0; PolyA inh: -15; UCH37 inh: 4; Arr AP2 block: -1; AHR activator: 9

What do the screens show for `O=c1[nH]c(CSc2nc3ccccc3s2)nc2cc(Cl)ccc12`?
APOBEC3G inh: -7; APOBEC3A inh: -7; PolyA inh: -10; UCH37 inh: -2; AHR activator: 53*

Results for CCN(CC)c1ccc(C=NNC(=O)Nc2ccccc2)cc1 ?
UCH37 inh: -31

Results for Cc1ccc(NCC(=O)N=Nc2c(O)n(C)c3ccccc23)cc1 ?
APOBEC3G inh: -6; APOBEC3A inh: -1; PolyA inh: 1; UCH37 inh: 6; Arr AP2 block: -8; AHR activator: 49*

How did CN1C(=O)C(=NOC(=O)c2cccc3ccccc23)c2ccccc21 do in these assays?
UCH37 inh: -3

Results for NNC(=O)C(=NNc1ccccc1)S(=O)(=O)c1ccc(Cl)cc1 ?
UCH37 inh: 11

What do the screens show for `O=C(Nc1nccs1)c1cn2ccccc2n1`?
APOBEC3G inh: 2; APOBEC3A inh: 16; PolyA inh: 2; UCH37 inh: 3; Arr AP2 block: 13; AHR activator: 62*

Results for O=C(CSc1nc2ccccc2[nH]1)NC(=O)NCc1ccco1 ?
APOBEC3G inh: -3; APOBEC3A inh: 5; PolyA inh: 14; UCH37 inh: 4; Arr AP2 block: 0; AHR activator: 32

What do the screens show for `Cc1sc(NC(=O)c2c(F)cccc2F)nc1-c1ccccc1`?
APOBEC3G inh: -6; APOBEC3A inh: -6; PolyA inh: 1; UCH37 inh: -3; Arr AP2 block: 44; AHR activator: 65*

Results for CC1(C)CC(=O)C=C(Nc2ccc(Cl)cc2)C1 ?
APOBEC3G inh: 3; APOBEC3A inh: 3; PolyA inh: -7; UCH37 inh: 4; Arr AP2 block: 6; AHR activator: 2

Results for C/C(=N\NC(=O)C1CC1c1ccccc1)c1ccc(C)s1 (stereo not drawn) ?
APOBEC3G inh: -5; APOBEC3A inh: -3; PolyA inh: -21; Arr AP2 block: 16; AHR activator: 75*

What do the screens show for `Cc1cccc(N2C(=O)N3[C@H]4c5ccccc5OC[C@@H]4[C@@H](c4ccccc4)[C@@]3(C)C2=O)c1`?
APOBEC3G inh: -7; APOBEC3A inh: -6; UCH37 inh: 26*; Arr AP2 block: -6; AHR activator: 0

What do the screens show for `CC(=NNC(=O)C(=O)Nc1cccc(Cl)c1C)c1ccncc1`?
UCH37 inh: 0

How did CN1CCc2c(sc3c2C(=O)NC(/C=C\c2ccccc2)N3)C1 (stereo not drawn) do in these assays?
APOBEC3G inh: -7; APOBEC3A inh: -1; PolyA inh: 10; UCH37 inh: 7; Arr AP2 block: 11; AHR activator: 10

Results for CN(C)c1ccc(C=NNS(=O)(=O)c2ccc(Br)cc2)cc1 ?
UCH37 inh: 4

Results for CCc1ccc2oc(C(=O)Nc3nonc3C)c(C)c2c1 ?
APOBEC3G inh: -7; APOBEC3A inh: -6; PolyA inh: -15; UCH37 inh: 5; Arr AP2 block: -7; AHR activator: -6

Results for Fc1cccc(CSc2nnc3c(n2)[nH]c2ccccc23)c1 ?
APOBEC3G inh: -8; APOBEC3A inh: -1; PolyA inh: 1; UCH37 inh: 4; Arr AP2 block: 2; AHR activator: 4
